For 5 compounds, inhibition results are on record in ChEMBL document CHEMBL3272345, “Specificity in enzyme inhibition. 3. Synthesis of 5-substituted 2,2-dimethyl-4-imidazolidinones as inhibitors of tyrosine decarboxylase and histidine decarboxylase” (1976).

The target in experiment [1] is T1, Decarboxylase (Enterococcus faecalis) (UniProt Q8KXD2).
T1 sequence (whole entry): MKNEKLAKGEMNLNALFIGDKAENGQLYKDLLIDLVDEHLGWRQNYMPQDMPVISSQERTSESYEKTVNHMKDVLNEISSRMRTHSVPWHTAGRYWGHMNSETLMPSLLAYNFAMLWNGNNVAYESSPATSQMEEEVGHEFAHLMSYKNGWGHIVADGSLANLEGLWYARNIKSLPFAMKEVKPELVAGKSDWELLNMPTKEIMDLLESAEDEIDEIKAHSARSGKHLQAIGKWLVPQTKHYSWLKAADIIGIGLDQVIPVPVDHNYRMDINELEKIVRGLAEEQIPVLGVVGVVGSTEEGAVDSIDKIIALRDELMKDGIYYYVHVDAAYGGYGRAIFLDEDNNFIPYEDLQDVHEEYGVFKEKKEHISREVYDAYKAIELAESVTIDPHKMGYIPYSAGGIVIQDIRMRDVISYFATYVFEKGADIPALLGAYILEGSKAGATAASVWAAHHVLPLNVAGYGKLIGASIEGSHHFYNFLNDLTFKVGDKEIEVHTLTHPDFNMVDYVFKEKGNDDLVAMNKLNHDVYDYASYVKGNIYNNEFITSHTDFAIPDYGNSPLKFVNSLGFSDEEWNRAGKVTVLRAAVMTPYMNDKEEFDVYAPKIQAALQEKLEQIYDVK
The experiment can be described thus: Inhibition of Streptococcus faecalis tyrosine decarboxylase assessed as 14CO2 production using 5 mM L-phenylalanine-1-14C as substrate at 5 mM after 30 mins by scintillation counting analysis. In short, it runs like this: (§1)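 Crude S. faecalis tyrosine decarboxylase acetone powder (0.5 mg) used as the phenylalanine decarboxylase. Buffer was citrate–phosphate/0.2 M NaPO₄ pH 5.5 with 0.5 mM pyridoxal 5-phosphate, and the substrate was L-phenylalanine-1-¹⁴C (10⁻² μCi/μmol). Inhibitor at 5 mM. Incubated at 37° with shaking, stopped by TCA. ¹⁴CO₂ absorbed 30 min into hyamine and counted by scintillation. Percent inhibition versus controls, average of triplicates.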

Experiment [2] addresses T1, Decarboxylase (Enterococcus faecalis). The experiment can be described thus: Inhibition of Streptococcus faecalis tyrosine decarboxylase assessed as 14CO2 production using 10 mM L-phenylalanine-1-14C as substrate at 5 mM after 20 mins by scintillation counting analysis. In short, it runs like this:
as §1

The target is the same in experiment [3]. Put plainly: Inhibition of Streptococcus faecalis tyrosine decarboxylase assessed as 14CO2 production using 0.8 mM L-tyrosine-1-14C as substrate at 5 mM after 20 mins by scintillation counting analysis. In short, it runs like this: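 Crude acetone-powder enzyme from S. faecalis, 8 × 10⁻³ mg per 0.5 ml, in 0.075 M citrate–0.15 M phosphate pH 5.5 with 0.5 mM pyridoxal 5-phosphate. Substrate L-tyrosine-1-¹⁴C (2.85 × 10⁻¹ μCi/μmol). Inhibitor tested at 5 mM, 37° for 20 min, stopped with TCA. ¹⁴CO₂ trapped in hyamine hydroxide for 20 min and counted by scintillation. Percent inhibition versus no-inhibitor controls, mean of triplicate runs.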

In experiment [4] the target is T2, Histidine decarboxylase (Rattus norvegicus) (UniProt P16453).
T2 sequence (whole entry): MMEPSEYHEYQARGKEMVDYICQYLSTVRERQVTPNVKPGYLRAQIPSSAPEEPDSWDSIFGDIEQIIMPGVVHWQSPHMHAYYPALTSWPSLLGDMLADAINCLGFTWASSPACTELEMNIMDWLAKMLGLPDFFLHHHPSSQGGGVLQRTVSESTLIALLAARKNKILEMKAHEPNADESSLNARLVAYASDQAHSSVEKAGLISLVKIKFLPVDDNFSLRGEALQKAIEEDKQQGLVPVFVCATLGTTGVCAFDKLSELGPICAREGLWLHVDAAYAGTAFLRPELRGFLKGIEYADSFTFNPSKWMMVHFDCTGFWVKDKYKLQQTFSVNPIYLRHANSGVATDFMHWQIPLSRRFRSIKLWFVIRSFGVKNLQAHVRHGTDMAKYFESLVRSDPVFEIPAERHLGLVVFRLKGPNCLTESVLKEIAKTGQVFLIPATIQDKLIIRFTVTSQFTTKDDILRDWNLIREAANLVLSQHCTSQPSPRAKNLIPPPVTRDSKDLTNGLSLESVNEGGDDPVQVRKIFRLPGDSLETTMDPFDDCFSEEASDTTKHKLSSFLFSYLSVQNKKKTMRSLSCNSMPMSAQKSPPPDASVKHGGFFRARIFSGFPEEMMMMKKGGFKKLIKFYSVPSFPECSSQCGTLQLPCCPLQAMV
The experiment can be described thus: Inhibition of fetal rat histidine decarboxylase at 1 mM.

The test system of a further experiment is Ileum. Put plainly: Inhibition of histamine-induced response in guinea pig ileum at 1 mM. The experiment is classed as functional. The conditions noted are these: Cavia porcellus.

Calls of active or inactive are those of the source. The rule behind the calls is not given here.

Regarding `CC1(C)NC(=O)[C@H](Cc2c[nH]c3ccccc23)N1`, the results for the inhibition in experiment [1] and in experiment [2] were 42% and 33%, respectively.
For `CC1(C)NC(=O)C(Cc2ccccc2)N1` (racemic), the inhibition turned out to be 17% in experiment [1], 10% in experiment [3] and 13% in experiment [2].
For `CC1(C)NC(=O)[C@H](Cc2ccc(O)cc2)N1`, in that order: 39%, 38% and 31%.
As to `CC1(C)NC(=O)[C@H](Cc2cnc[nH]2)N1`, the inhibition in experiment [1] was found to be 27%; in experiment [2], 24%. The inhibition entry in experiment [4] was “inactive”. The inhibition at 1000 µM with Ileum was 57%.
As for `CC1(C)NC(=O)C(c2ccccc2)N1` (racemic), the inhibition in experiment [1] turned out to be 9%; in experiment [2], 7%.

In general, inhibition refers to the drop in the measured response relative to a control, in per cent.
